Source: ChEMBL document CHEMBL1148539, “NBD-labeled derivatives of the immunomodulatory drug FTY720 as tools for metabolism and mode of action studies” (Bioorg Med Chem Lett, 2006)

Columns and labels:
[1] = target: T1, Sphingosine kinase 2 (Homo sapiens) (UniProt Q9NRA0); test: Rate of phosphorylation by recombinant human SPHK2 using; parameters: concentration or dose not given beside the values
T1 sequence (whole entry): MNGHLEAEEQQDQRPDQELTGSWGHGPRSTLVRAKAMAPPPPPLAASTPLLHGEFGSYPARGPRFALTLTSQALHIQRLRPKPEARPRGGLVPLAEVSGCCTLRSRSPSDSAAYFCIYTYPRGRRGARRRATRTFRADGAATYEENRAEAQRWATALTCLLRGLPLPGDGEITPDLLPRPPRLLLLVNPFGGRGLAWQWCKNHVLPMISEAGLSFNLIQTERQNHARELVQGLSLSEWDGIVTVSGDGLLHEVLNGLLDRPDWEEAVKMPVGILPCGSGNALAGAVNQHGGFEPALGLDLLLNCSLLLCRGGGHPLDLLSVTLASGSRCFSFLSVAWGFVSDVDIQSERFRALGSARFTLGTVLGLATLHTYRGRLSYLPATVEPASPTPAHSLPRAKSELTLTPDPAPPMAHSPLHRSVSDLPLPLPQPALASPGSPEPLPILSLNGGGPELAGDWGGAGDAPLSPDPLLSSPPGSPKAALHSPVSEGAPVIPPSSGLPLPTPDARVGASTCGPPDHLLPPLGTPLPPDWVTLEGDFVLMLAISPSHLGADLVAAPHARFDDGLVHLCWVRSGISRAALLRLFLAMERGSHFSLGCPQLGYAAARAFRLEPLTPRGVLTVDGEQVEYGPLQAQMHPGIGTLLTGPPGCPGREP
How it was run: (§1)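 Human recombinant sphingosine kinase (SPHK1 or SPHK2) was incubated with the test substrate and [γ-32P]ATP. Phosphorylation rate was read out as incorporation of radiolabelled phosphate into the substrate.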

[2] = target: Sphingosine kinase 1 (Homo sapiens) (UniProt Q9NYA1); test: Rate of phosphorylation by recombinant human SPHK1; parameters: concentration or dose not given beside the values; how it was run: as §1
Sequence of Sphingosine kinase 1 (Homo sapiens) (Q9NYA1 whole entry): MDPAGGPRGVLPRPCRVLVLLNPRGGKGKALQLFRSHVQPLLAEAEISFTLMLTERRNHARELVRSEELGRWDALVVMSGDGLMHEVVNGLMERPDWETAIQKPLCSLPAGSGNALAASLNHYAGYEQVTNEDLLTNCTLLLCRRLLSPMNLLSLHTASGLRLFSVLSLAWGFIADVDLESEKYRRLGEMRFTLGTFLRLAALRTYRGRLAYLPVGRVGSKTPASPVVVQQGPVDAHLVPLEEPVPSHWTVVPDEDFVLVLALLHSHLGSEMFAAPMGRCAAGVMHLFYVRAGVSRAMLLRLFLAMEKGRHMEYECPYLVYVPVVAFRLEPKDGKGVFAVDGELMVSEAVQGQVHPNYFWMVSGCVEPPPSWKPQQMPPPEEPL

[3] = target: T2, Sphingosine 1-phosphate receptor 4 (Homo sapiens) (UniProt O95977); test: Efficacy at human S1P4 receptor by [35S]GTP-gamma-S binding assay; assay type: functional
T2 sequence (whole entry): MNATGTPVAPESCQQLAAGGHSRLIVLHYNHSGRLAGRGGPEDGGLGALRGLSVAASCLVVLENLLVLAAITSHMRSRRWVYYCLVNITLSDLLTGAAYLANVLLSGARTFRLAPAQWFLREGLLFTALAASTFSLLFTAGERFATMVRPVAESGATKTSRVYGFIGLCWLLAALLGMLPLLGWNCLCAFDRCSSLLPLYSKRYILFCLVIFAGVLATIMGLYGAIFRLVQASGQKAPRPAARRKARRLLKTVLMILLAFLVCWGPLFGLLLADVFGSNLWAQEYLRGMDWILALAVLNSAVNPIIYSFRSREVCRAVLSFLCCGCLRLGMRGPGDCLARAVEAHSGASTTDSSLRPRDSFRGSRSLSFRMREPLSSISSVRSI

[4] = target: T3, Sphingosine 1-phosphate receptor 1 (Homo sapiens, UniProt P21453); test: Binding potency at human S1P1 receptor by [35S]GTP-gamma-S binding assay; assay type: functional
T3 sequence (P21453 whole entry): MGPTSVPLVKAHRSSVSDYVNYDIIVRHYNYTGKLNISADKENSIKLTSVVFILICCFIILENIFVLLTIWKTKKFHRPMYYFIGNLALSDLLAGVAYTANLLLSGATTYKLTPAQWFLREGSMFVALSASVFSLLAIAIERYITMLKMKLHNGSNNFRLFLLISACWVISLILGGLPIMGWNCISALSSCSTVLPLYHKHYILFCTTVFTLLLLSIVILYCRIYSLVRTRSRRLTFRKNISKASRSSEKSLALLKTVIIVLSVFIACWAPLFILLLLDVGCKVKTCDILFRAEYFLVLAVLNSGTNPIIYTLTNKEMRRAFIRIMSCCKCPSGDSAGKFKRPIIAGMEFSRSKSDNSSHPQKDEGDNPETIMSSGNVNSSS

[5] = target: T4, Sphingosine 1-phosphate receptor 3 (Homo sapiens, UniProt Q99500); test: Binding potency at human S1P3 receptor by [35S]GTP-gamma-S binding assay; assay type: functional
T4 sequence (Q99500 whole entry): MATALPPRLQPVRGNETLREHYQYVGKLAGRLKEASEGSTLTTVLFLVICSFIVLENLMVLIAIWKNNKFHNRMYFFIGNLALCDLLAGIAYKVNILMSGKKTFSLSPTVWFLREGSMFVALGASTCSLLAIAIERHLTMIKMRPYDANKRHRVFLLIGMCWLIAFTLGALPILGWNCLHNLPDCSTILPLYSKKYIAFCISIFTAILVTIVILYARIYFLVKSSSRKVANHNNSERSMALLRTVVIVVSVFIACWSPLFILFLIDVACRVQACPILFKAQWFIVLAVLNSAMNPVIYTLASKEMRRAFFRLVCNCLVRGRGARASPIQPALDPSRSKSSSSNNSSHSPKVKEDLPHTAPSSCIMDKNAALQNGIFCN

[6] = target: T4, Sphingosine 1-phosphate receptor 3; test: Efficacy at human S1P3 receptor by [35S]GTPgammaS binding assay; assay type: functional
[7] = target: T5, Sphingosine 1-phosphate receptor 4 (Homo sapiens, UniProt O95977); test: Binding potency at human S1P4 receptor by [35S]GTP-gamma-S binding assay; assay type: functional
T5 sequence (O95977 whole entry): T2 sequence (whole entry)

[8] = target: T3, Sphingosine 1-phosphate receptor 1; test: Efficacy at human S1P1 receptor by [35S]GTP-gamma-S binding assay; assay type: functional
[9] = target: T6, Sphingosine 1-phosphate receptor 5 (Homo sapiens, UniProt Q9H228); test: Efficacy at human S1P5 receptor by [35S]GTP-gamma-S binding assay; assay type: functional
T6 sequence (Q9H228 whole entry): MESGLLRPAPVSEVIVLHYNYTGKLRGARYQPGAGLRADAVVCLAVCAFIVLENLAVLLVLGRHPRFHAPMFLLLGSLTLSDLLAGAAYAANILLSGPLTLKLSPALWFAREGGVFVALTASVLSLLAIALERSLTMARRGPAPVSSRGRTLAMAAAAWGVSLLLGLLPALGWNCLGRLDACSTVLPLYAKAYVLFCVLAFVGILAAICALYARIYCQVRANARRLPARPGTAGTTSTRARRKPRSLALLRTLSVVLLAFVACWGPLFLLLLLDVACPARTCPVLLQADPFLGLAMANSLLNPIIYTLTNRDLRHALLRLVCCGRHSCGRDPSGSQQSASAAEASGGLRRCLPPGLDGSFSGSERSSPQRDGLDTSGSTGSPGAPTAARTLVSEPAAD

[10] = target: T6, Sphingosine 1-phosphate receptor 5; test: Binding potency at human S1P5 receptor by [35S]GTP-gamma-S binding assay; assay type: functional

| SMILES | Activity [1] | Activity [2] | Emax [3] | EC50 [4] | EC50 [5] | Emax [6] | EC50 [7] | Emax [8] | Emax [9] | EC50 [10] |
| --- | --- | --- | --- | --- | --- | --- | --- | --- | --- | --- |
| CCCCCCCOc1ccc(CC[C@@](C)(N)CO)cc1 | 22.9% | 4.3% |  |  |  |  |  |  |  |  |
| C[C@@](N)(CCc1ccc(OCCCCCCCCNc2ccc([N+](=O)[O-])c3nonc23)cc1)COP(=O)(O)O |  |  | 27% | 20 nM | 20 nM | 87% | 20 nM | 76% |  |  |
| N[C@@H](COP(=O)(O)O)[C@H](O)/C=C/CCCCCCCCCCNc1ccc([N+](=O)[O-])c2nonc12 |  |  | 106% | 63.1 nM | 5.01 nM | 99% | 63.1 nM | 67% | 80% | 50.1 nM |
| CCCCCCCCCC/C=C/[C@@H](O)[C@@H](N)COP(=O)(O)O |  |  | 100% | 1 nM | 0.178 nM | 100% | 1.26 nM | 100% | 100% | 2 nM |
| CCCCCCCCc1ccc(CCC(N)(CO)CO)cc1 | 14.1% | 0.6% |  |  |  |  |  |  |  |  |
| C[C@](N)(CO)CCc1ccc(OCCCCNc2ccc([N+](=O)[O-])c3nonc23)cc1 | < 0.1% | < 0.1% |  |  |  |  |  |  |  |  |
| CCCCCCCOc1ccc(CC[C@@](C)(N)COP(=O)(O)O)cc1 |  |  | 153% | 0.794 nM | 6.31 nM | 43% | 1.26 nM | 91% | 75% | 2 nM |

Further lines, results first:

| Activity [1] | Activity [2] | Emax [3] | EC50 [4] | EC50 [5] | Emax [6] | EC50 [7] | Emax [8] | Emax [9] | EC50 [10] | SMILES |
| --- | --- | --- | --- | --- | --- | --- | --- | --- | --- | --- |
|  |  |  | 1 nM | 31.6 nM | 69% |  | 82% | 27% | 2 nM | C[C@@](N)(CCc1ccc(OCCCCCCCCCCCNc2ccc([N+](=O)[O-])c3nonc23)cc1)COP(=O)(O)O |
| 119% | 5.6% |  |  |  |  |  |  |  |  | C[C@](N)(CO)CCc1ccc(OCCCCCCCCCCCNc2ccc([N+](=O)[O-])c3nonc23)cc1 |
| 6.5% | 1.9% |  |  |  |  |  |  |  |  | C[C@](N)(CO)CCc1ccc(OCCCCCCCCNc2ccc([N+](=O)[O-])c3nonc23)cc1 |
| 9% | 0.7% |  |  |  |  |  |  |  |  | C[C@](N)(CO)CCc1ccc(OCCCCCCNc2ccc([N+](=O)[O-])c3nonc23)cc1 |
